Experimental data taken from PMC7612733 (Biochemistry, 2022).
Changes are numbered by the printed parent chain.

Tests used:
wt horcolin = target: T1, wt horcolin (Hordeum vulgare, UniProt Q5U9T2); assay: 1H-15N HSQC-detected NMR titration with TITAN 2D lineshape modeling, wt horcolin; assay type: binding, Hordeum vulgare (barley)
T1 sequence (Q5U9T2 1-146): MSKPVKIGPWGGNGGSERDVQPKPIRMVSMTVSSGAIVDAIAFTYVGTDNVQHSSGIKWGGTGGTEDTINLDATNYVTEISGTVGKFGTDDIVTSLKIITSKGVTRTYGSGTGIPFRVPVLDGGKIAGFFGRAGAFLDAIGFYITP

D138A horcolin = target: T2, D138A horcolin (Hordeum vulgare, UniProt Q5U9T2, D138A); assay type: binding, Hordeum vulgare (barley)
T2 sequence (Q5U9T2 1-146 D138A): T1 sequence (Q5U9T2 1-146) with D138A
Procedure, shortened: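 Uniformly 15N-labelled, C-terminally His-tagged D138A horcolin was expressed in E. coli BL21(DE3) in M9 medium and purified on Ni-NTA. Samples were in 25 mM Tris, 50 mM NaCl, 1 mM EDTA, 0.03% NaN3, 10% D2O, pH 7.4. 1H-15N HSQC spectra were recorded at 18 methyl-α-D-mannose concentrations from 0 to 167 mM. Lineshapes of 14 residues were globally fitted in TITAN; errors are SD of 100 bootstrap replicas.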

D39A horcolin = target: T3, D39A horcolin (Hordeum vulgare, UniProt Q5U9T2, D39A); assay type: binding, Hordeum vulgare (barley)
T3 sequence (Q5U9T2 1-146 D39A): T1 sequence (Q5U9T2 1-146) with D39A
Procedure, shortened: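 15N-labelled D39A horcolin carried a C-terminal His tag, was expressed in E. coli BL21(DE3) in M9 medium and purified by Ni-NTA. NMR buffer was pH 7.4: 25 mM Tris, 50 mM NaCl, 1 mM EDTA, 0.03% NaN3, 10% D2O. HSQC spectra were taken over 21 methyl-α-D-mannose points from 0 to 914 mM. Sixteen residues were globally lineshape-fitted in TITAN; errors are SD of 100 bootstraps.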

crystal structure = target: the molecule itself; assay: crystal structure
HIV gp120 = details: read-out: equilibrium dissociation constant (Kd); cited from earlier work
HIV-1 = details: cited from earlier work

CO[C@H]1O[C@H](CO)[C@@H](O)[C@H](O)[C@@H]1O [mannose, methyl-α-D-mannose]
koff1 (wt horcolin; CBS1, wt horcolin, sequential model): (2.4 ± 0.2) x 10^3 s^-1 | kon1 (wt horcolin; CBS1, wt horcolin, sequential model, from koff and Kd): (1.19 ± 0.08) x 10^5 M^-1s^-1 | koff2 (wt horcolin; CBS2, wt horcolin, sequential model): (2.5 ± 0.1) x 10^3 s^-1 | kon2 (wt horcolin; CBS2, wt horcolin, sequential model, from koff and Kd): (5.3 ± 0.2) x 10^5 M^-1s^-1 | Kd (wt horcolin; Kd1, CBS1, wt horcolin, two-binding-site non-cooperative (NC) model, cluster of four residues): 59 ± 2 mM | Kd (wt horcolin; Kd1, CBS1, wt horcolin, two-site sequential binding model, 25 °C, pH 7.4): 19.9 ± 0.1 mM | Kd (wt horcolin; Kd2, CBS2, wt horcolin, two-binding-site non-cooperative (NC) model, cluster of four residues): 7.7 ± 0.1 mM | Kd (wt horcolin; Kd2, CBS2, wt horcolin, two-site sequential binding model, 25 °C, pH 7.4): 4.71 ± 0.02 mM | binding free energy difference ΔΔG^0 between CBS2 and CBS1 (wt horcolin; wt horcolin): 0.85 kcal/mol | fold higher affinity for CBS2 than CBS1 (wt horcolin; wt horcolin, sequential model): 4.2 fold | Kd (D138A horcolin): 3.2 ± 0.3 mM | fold increase of koff at CBS2, D138A versus wt (D138A horcolin): 2 fold | fold increase of kon at CBS2, D138A versus wt (D138A horcolin): 3 fold | koff2 (D138A horcolin; CBS2 only, D138A horcolin, two-state model): (5.0 ± 0.4) x 10^3 s^-1 | kon2 (D138A horcolin; CBS2 only, D138A horcolin, from koff and Kd): (1.6 ± 0.1) x 10^6 M^-1s^-1 | Kd (D39A horcolin): 55.6 ± 0.2 mM | fold increase of koff at CBS1, D39A versus wt (D39A horcolin): 7 fold | fold increase of kon at CBS1, D39A versus wt (D39A horcolin): 2.4 fold | koff1 (D39A horcolin; CBS1 only, D39A horcolin, two-state model): (16.4 ± 0.7) x 10^3 s^-1 | kon1 (D39A horcolin; CBS1 only, D39A horcolin, from koff and Kd): (2.9 ± 0.1) x 10^5 M^-1s^-1 | ΔΔG^0 between the two single-site binding events (D39A horcolin; D138A (CBS2) versus D39A (CBS1) horcolin): 1.7 kcal/mol | factor of difference in koff between single-binding-site mutants (D39A horcolin; D138A versus D39A horcolin): 3.3 | fold difference in kon between single-binding-site mutants (D39A horcolin; D138A versus D39A horcolin): 5.3 fold

B1: horcolin (natural protein, Hordeum vulgare (barley))
chain: T1 sequence (Q5U9T2 1-146)
stoichiometry N (crystal structure): 2

B2: horcolin: dimeric mannose-specific jacalin-related lectin from Hordeum vulgare (barley), 146 amino acids per protomer (protein)
chain: T1 sequence (Q5U9T2 1-146)
Kd (HIV gp120): 14.4 nM | HIV-1 neutralization (HIV-1): has the ability to neutralize HIV-1
